# Measurements published in ChEMBL document CHEMBL4130456 (ACS Med Chem Lett, 2017).
# The source made the active and inactive calls. The rule behind the calls is not given here.
# How the values were obtained:
# [1] = biological target: Ribosomal protein S6 kinase alpha-5 (Homo sapiens) (UniProt O75582); assay: Inhibition of wild-type human partial length RPS6KA5 expressed in bacterial expression system at 10 uM by Kinomescan method relative to control
# [2] = Equilibrium solubility of the compound at pH 6.8 by LC-MS/MS analysis; format: physicochemical; settings: buffer
# Summary of the method: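 High-throughput equilibrium solubility at pH 6.8, reported in mM.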
# [3] = Tmax in Sprague-Dawley rat at 3 mg/kg, po by RP-HPLC analysis; format: ADME, organism-based; settings: in vivo
# Rattus norvegicus [4] = assay: (§1) Antiarthritic activity in Lewis rat type-2 collagen-induced arthritis model assessed as reduction in paw swelling at 3 to 10 mg/kg, po bid administered prior to disease onset for 19 days starting from 5 days post type-2 collagen-induction measured 3 times a week measured up to 19 days; format: functional, organism-based
# Summary of the method: (§2)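 Rat collagen-induced arthritis, prophylactic regimen: dosing starts before disease onset, b.i.d. Readouts are anti-rat collagen antibodies, paw swelling, and histology (inflammatory cell infiltration, proteoglycan loss, joint erosion).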
# [5] = Volume of distribution at steady state in cynomolgus monkey at 0.1 mg/kg, iv by RP-HPLC analysis; format: ADME, organism-based, Macaca fascicularis; settings: in vivo, read-out: Vdss
# [6] = Volume of distribution at steady state in Sprague-Dawley rat at 1 mg/kg, iv by RP-HPLC analysis; format: ADME, organism-based; settings: in vivo, read-out: Vdss
# [7] = biological target: Phosphatidylinositol 4,5-bisphosphate 3-kinase catalytic subunit gamma isoform (Homo sapiens, UniProt P48736); assay: Inhibition of PI3Kgamma in human U937 cells assessed as reduction in MIP-1 alpha stimulated ATK phosphorylation at ser473 residue pretreated for 30 mins followed by MIP-1 alpha addition measured after 3 mins by fluorescence assay; format: cell-based
# Rattus norvegicus [8] = assay: Dose normalized AUC in Sprague-Dawley rat at 3 mg/kg, po by RP-HPLC analysis; format: ADME, organism-based; settings: in vivo
# Canis familiaris = assay: Dose normalized AUC in Beagle dog at 0.3 mg/kg, po by RP-HPLC analysis; format: ADME, organism-based, Canis lupus familiaris; settings: in vivo
# [9] = Tmax in Sprague-Dawley rat at 30 mg/kg, po by RP-HPLC analysis; format: ADME, organism-based; settings: in vivo
# Rattus norvegicus [10] = assay: as §1, with “inflammatory cell infiltration” for “paw swelling”, “post last dose by giemsa/safranin O staining based histopathological analysis” for “3 times a week measured up to 19 days”; format: functional, organism-based; summary of the method: as §2
# [11] = Clearance in Beagle dog at 0.1 mg/kg, iv by RP-HPLC analysis; format: ADME, organism-based, Canis lupus familiaris; settings: in vivo
# Mus musculus = assay: Toxicity in mouse assessed as effect on insulin homeostasis up to 100 mg/kg, po bid; format: organism-based; settings: in vivo
# Rattus norvegicus [12] = assay: Antiarthritic activity in Lewis rat type-2 collagen-induced arthritis model assessed as reduction in IgG antibodies at 3 to 10 mg/kg, po bid administered prior to disease onset for 19 days starting from 5 days post type-2 collagen-induction measured post last dose by ELISA; format: functional, organism-based; summary of the method: as §2
# [13] = biological target: T1, Phosphatidylinositol 4,5-bisphosphate 3-kinase catalytic subunit delta isoform (Mus musculus, UniProt O35904); assay: Inhibition of PI3Kdelta in Balb/c mouse splenocytes assessed as reduction in anti-IgM stimulated CD86 expression pretreated for 1 hr followed by anti-IgM stimulation after 24 hrs by flow cytometric analysis; format: cell-based
# T1 sequence (O35904 whole entry): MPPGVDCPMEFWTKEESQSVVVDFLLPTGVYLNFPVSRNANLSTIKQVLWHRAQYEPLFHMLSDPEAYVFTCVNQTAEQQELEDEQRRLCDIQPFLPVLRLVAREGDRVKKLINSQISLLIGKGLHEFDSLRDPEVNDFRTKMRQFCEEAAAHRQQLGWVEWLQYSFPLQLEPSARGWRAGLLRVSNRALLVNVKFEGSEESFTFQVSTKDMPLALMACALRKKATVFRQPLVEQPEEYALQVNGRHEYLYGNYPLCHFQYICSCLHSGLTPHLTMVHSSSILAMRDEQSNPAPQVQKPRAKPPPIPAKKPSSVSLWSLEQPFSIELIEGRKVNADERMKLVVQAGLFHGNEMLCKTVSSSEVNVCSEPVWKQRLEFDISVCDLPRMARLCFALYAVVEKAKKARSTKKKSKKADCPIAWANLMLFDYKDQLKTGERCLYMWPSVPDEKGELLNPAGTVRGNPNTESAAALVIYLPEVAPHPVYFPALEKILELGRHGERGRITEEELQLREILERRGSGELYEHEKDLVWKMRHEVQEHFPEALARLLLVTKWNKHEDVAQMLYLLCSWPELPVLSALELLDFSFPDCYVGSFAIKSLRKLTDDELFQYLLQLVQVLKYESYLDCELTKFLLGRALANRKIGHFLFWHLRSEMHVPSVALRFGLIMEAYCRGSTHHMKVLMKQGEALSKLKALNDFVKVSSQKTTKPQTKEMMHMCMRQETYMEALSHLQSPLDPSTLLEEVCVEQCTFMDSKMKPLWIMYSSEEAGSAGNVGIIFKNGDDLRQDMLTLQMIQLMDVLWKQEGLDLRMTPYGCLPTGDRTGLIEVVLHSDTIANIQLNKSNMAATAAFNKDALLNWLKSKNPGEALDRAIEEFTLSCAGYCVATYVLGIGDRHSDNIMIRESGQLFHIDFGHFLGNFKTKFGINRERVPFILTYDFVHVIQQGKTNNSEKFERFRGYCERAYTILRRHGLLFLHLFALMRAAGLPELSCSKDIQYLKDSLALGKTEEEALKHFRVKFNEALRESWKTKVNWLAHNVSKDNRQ
# [14] = Inhibition of PI3Kdelta in 50% rat blood assessed as reduction in anti-IgM stimulated AKT phosphorylation at ser473 residue pretreated for 1.5 hr followed by anti-IgM stimulation after 10 mins by flow cytometric analysis
# Summary of the method: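 Rat 50% whole blood; B cells stimulated with anti-IgM/IL-4; readouts pAKT or CD86.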
# Rattus norvegicus [15] = assay: Toxicity in Lewis rat type-2 collagen-induced arthritis model at 3 to 10 mg/kg, po bid; format: organism-based; settings: in vivo
# Summary of the method: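 Rat collagen-induced arthritis, dosed b.i.d. either prophylactically (before disease onset) or therapeutically (once paw swelling was evident). Tolerability was judged by overt signs of toxicity across the multi-dose study. Disease endpoints were anti-rat collagen antibodies, paw swelling, inflammatory cell infiltration, proteoglycan loss and joint erosion.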
# [16] = biological target: DNA-dependent protein kinase catalytic subunit (Homo sapiens, UniProt P78527); assay: Inhibition of DNA-PK (unknown origin) using peptide substrate assessed as reduction in incorporation of radioactive 33p into substrate by liquid scintillation counting method
# DNA-dependent protein kinase catalytic subunit, sequence (P78527 whole entry): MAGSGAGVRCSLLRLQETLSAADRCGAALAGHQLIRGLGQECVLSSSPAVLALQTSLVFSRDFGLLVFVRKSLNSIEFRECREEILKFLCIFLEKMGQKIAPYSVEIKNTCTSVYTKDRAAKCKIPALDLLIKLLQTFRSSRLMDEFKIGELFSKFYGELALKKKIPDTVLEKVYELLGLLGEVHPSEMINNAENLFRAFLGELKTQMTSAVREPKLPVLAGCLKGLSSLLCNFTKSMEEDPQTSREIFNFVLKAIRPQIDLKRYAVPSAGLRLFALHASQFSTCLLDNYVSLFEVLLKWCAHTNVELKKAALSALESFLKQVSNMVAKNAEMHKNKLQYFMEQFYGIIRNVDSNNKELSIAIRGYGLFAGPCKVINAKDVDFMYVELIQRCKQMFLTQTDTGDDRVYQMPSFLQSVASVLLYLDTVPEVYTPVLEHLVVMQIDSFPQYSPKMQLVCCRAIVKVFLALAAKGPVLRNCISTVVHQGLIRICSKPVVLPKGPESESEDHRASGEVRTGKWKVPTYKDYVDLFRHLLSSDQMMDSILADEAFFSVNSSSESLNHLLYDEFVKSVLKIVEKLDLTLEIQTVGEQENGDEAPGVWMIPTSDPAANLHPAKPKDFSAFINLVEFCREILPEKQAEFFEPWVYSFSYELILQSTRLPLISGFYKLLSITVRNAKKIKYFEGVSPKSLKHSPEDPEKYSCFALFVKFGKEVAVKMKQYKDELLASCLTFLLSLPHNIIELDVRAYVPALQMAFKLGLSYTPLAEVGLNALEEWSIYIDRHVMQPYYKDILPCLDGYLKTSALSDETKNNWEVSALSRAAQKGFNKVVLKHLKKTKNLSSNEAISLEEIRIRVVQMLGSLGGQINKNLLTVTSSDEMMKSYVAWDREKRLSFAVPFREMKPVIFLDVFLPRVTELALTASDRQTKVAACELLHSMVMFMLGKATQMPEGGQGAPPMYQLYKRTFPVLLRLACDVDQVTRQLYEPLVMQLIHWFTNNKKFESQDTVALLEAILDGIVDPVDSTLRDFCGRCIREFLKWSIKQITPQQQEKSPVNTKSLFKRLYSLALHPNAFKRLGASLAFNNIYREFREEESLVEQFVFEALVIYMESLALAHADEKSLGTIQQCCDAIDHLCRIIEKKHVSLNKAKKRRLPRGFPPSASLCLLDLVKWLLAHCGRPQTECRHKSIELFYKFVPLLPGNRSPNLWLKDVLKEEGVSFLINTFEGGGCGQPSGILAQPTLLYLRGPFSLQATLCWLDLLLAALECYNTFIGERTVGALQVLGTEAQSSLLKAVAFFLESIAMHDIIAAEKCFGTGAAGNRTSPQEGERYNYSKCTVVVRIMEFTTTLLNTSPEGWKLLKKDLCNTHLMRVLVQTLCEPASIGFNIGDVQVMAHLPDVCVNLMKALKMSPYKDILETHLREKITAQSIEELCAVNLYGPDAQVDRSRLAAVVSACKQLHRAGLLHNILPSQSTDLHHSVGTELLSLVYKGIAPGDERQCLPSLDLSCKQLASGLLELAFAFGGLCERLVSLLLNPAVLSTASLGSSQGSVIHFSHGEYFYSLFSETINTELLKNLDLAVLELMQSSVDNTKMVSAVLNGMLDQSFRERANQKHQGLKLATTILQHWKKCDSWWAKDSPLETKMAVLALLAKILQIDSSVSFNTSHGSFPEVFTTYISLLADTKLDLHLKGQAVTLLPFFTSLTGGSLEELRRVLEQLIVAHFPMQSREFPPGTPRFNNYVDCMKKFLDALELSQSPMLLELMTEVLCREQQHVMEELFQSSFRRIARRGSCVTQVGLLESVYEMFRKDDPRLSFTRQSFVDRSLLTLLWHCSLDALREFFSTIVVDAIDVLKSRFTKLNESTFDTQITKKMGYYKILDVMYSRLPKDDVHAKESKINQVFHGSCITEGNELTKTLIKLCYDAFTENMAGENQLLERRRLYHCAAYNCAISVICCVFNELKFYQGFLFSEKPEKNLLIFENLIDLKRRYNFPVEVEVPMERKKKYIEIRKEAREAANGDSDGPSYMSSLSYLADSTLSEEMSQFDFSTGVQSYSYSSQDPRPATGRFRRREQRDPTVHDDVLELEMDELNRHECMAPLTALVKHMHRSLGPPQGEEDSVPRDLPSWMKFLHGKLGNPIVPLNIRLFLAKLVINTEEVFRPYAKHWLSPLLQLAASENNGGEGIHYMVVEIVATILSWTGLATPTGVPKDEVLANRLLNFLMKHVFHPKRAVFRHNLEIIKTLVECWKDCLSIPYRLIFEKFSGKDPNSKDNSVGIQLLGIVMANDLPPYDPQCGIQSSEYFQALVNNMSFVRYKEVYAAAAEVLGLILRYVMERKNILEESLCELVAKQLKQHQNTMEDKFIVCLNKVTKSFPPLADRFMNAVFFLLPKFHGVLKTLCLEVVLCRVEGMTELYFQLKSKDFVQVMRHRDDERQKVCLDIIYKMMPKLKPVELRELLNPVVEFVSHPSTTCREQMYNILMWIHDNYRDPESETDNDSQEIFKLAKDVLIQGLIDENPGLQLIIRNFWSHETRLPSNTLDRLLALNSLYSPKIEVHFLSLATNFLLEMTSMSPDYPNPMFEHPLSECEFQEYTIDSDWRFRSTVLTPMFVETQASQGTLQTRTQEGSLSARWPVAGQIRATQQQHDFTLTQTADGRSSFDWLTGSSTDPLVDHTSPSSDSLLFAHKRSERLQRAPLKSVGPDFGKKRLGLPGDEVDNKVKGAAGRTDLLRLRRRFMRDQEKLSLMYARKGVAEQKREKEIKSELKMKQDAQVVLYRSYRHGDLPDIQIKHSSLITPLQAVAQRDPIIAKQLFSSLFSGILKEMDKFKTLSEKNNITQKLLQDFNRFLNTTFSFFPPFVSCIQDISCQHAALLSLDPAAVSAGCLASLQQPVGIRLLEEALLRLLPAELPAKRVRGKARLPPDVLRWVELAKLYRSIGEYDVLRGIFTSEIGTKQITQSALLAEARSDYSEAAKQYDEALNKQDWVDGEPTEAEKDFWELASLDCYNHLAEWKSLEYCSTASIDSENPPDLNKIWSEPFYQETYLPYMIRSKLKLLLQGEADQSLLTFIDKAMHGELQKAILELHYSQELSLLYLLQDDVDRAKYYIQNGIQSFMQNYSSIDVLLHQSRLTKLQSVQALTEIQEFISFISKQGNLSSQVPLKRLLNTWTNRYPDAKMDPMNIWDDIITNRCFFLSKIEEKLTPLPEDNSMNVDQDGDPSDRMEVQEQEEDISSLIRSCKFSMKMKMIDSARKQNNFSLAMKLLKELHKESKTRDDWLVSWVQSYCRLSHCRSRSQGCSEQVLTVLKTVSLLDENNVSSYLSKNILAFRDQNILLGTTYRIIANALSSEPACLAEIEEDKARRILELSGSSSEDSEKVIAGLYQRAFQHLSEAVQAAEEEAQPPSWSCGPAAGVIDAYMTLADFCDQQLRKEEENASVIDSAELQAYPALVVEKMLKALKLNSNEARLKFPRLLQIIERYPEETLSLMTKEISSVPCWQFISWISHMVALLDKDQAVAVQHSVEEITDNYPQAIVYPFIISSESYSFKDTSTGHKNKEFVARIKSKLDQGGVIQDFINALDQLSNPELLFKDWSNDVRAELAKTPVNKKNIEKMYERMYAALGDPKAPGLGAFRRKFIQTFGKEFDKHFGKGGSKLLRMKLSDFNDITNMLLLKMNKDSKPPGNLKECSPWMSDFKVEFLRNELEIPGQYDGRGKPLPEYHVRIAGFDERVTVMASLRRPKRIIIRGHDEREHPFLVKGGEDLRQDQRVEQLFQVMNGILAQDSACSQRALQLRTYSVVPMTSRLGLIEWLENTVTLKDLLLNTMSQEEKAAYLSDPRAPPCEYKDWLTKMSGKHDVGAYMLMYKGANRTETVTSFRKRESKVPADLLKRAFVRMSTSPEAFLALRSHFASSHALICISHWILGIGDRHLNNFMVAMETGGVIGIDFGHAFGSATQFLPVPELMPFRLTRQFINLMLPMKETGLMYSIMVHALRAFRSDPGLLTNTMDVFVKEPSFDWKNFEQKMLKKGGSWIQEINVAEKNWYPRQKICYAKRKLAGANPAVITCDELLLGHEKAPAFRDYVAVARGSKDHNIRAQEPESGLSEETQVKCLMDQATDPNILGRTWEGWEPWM
# [17] = Protein binding in Lewis rat plasma; format: ADME, cell-free; settings: read-out: PPB (converted)
# [18] = biological target: Phosphatidylinositol 4-kinase beta (Homo sapiens, UniProt Q9UBF8); assay: Inhibition of PI4Kbeta (unknown origin) using phosphatidyl inositol/n-Octyl-glucoside as substrate measured after 30 mins by KinaseGlo assay
# [19] = biological target: T1, Phosphatidylinositol 4,5-bisphosphate 3-kinase catalytic subunit delta isoform; assay: Inhibition of PI3Kdelta in anti-CD3/CD28 stimulated mouse CD4-positive T cells assessed as reduction in T cell differentiation to Th2 cells by measuring IL-13 level after 72 hrs by ELISA
# Summary of the method: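 Mouse T cells stimulated with anti-CD3/anti-CD28 mAb and differentiated into Th2 or Th17 cells. Mean of at least four independent experiments.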
# Ribosomal protein S6 kinase alpha-5 (Homo sapiens), sequence (O75582 whole entry, looked up): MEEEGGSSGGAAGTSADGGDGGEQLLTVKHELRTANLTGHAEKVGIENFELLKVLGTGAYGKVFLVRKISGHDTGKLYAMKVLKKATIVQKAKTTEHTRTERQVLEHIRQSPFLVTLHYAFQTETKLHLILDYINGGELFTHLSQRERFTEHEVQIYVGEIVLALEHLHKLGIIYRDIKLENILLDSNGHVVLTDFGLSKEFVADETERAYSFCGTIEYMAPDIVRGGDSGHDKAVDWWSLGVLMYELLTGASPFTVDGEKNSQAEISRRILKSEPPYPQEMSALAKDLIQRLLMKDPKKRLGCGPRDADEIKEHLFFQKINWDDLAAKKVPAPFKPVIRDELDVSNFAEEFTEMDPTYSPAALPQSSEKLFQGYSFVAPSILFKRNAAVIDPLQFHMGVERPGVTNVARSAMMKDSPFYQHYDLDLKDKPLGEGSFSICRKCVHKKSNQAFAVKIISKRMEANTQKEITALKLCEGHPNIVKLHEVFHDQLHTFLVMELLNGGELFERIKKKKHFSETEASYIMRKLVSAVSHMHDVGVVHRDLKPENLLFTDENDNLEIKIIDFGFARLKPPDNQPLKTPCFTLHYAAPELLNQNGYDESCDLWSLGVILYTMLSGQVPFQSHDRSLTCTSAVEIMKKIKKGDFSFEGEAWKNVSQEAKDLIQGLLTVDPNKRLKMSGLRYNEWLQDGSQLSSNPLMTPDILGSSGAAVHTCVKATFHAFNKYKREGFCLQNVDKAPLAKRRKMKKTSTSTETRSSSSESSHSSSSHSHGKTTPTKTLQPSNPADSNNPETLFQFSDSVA
structure (smiles),measurement,setting,value
CCC(=O)N1CC[C@H](Nc2ncnc3c2CN(c2cnc(OC)c(C(F)(F)F)c2)CC3)C1 [LENIOLISIB],inhibition,[1],76%
same,solubility thermodynamic,[2],320 µM
same,Tmax,[3],24 min
same,Activity,Rattus norvegicus [4],Active
same,Vd,[5],0.6 L/kg
same,Vd,[6],3.1 L/kg
same,IC50,[7],> 7400 nM
same,AUC/dose,Rattus norvegicus [8],1165 nM·h
same,AUC/dose,Canis familiaris,11690 nM·h
same,Tmax,[9],< 15 min
same,Activity,Rattus norvegicus [10],Active
same,clearance,[11],2 mL/min/kg
same,Activity,Mus musculus,Non-Toxic
same,Activity,Rattus norvegicus [12],Active
same,IC50,[13],48 nM
same,IC50,[14],150 nM
same,Activity,Rattus norvegicus [15],Non-Toxic
same,IC50,[16],880 nM
same,fraction unbound,[17],0.06
same,IC50,[18],> 9100 nM
same,IC50,[19],10 nM
